Converted amounts (≈) assume the structure as drawn. The source made the active and inactive calls. The calls are words filed in the database; no cut-off is given here.
What was measured:
[1] = system: Pseudomonas aeruginosa; assay: Antimicrobial activity against Pseudomonas aeruginosa at 15 ug after 24 hrs by disk diffusion method; type: functional; settings: read-out: IZ
In short: (§1)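 Inoculum made in 0.85% saline against McFarland standard, swabbed evenly onto nutrient agar; sterile filter-paper discs set equidistant and loaded with equal volumes of drug at varying amounts; zone of inhibition measured after 24 h at 37 °C; ciprofloxacin reference.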

[2] = system: Klebsiella pneumoniae; assay: Antimicrobial activity against Klebsiella pneumoniae by broth microdilution assay; type: functional
In short: (§2)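 Broth microdilution per NCCLS 1997 in 96-well plate; final inoculum 10^5 cfu/mL; incubated 35.7 °C in air 18–20 h; MIC read as lowest concentration with no visible growth.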

[3] = system: Staphylococcus aureus; assay: Antimicrobial activity against Staphylococcus aureus at 10 ug after 24 hrs by disk diffusion method; type: functional; settings: read-out: IZ; in short: as §1
[4] = system: Escherichia coli; assay: Antimicrobial activity against Escherichia coli at 25 ug after 24 hrs by disk diffusion method; type: functional; settings: read-out: IZ; in short: as §1
[5] = system: Escherichia coli; assay: Antimicrobial activity against Escherichia coli by broth microdilution assay; type: functional; in short: as §2
[6] = system: Staphylococcus aureus; assay: Antimicrobial activity against Staphylococcus aureus at 25 ug after 24 hrs by disk diffusion method; type: functional; settings: read-out: IZ; in short: as §1
[7] = system: Klebsiella pneumoniae; assay: Antimicrobial activity against Klebsiella pneumoniae at 15 ug after 24 hrs by disk diffusion method; type: functional; settings: read-out: IZ; in short: as §1
[8] = system: Pseudomonas aeruginosa; assay: Antimicrobial activity against Pseudomonas aeruginosa by broth microdilution assay; type: functional; in short: as §2
[9] = system: Escherichia coli; assay: Antimicrobial activity against Escherichia coli at 15 ug after 24 hrs by disk diffusion method; type: functional; settings: read-out: IZ; in short: as §1
[10] = system: Bacillus subtilis; assay: Antimicrobial activity against Bacillus subtilis at 20 ug after 24 hrs by disk diffusion method; type: functional; settings: read-out: IZ; in short: as §1
[11] = system: Klebsiella pneumoniae; assay: Antimicrobial activity against Klebsiella pneumoniae at 10 ug after 24 hrs by disk diffusion method; type: functional; settings: read-out: IZ; in short: as §1
[12] = system: Pseudomonas aeruginosa; assay: Antimicrobial activity against Pseudomonas aeruginosa at 10 ug after 24 hrs by disk diffusion method; type: functional; settings: read-out: IZ; in short: as §1
[13] = system: Salmonella typhimurium; assay: Antimicrobial activity against Salmonella Typhimurium at 20 ug after 24 hrs by disk diffusion method; type: functional, Salmonella enterica subsp. enterica serovar Typhimurium; settings: Salmonella enterica, read-out: IZ; in short: as §1
[14] = system: Bacillus subtilis; assay: Antimicrobial activity against Bacillus subtilis by broth microdilution assay; type: functional; in short: as §2
[15] = system: Salmonella typhimurium; assay: Antimicrobial activity against Salmonella Typhimurium at 10 ug after 24 hrs by disk diffusion method; type: functional, Salmonella enterica subsp. enterica serovar Typhimurium; settings: Salmonella enterica, read-out: IZ; in short: as §1
[16] = system: Staphylococcus aureus; assay: Antimicrobial activity against Staphylococcus aureus at 15 ug after 24 hrs by disk diffusion method; type: functional; settings: read-out: IZ; in short: as §1
[17] = system: Staphylococcus aureus; assay: Antimicrobial activity against Staphylococcus aureus at 20 ug after 24 hrs by disk diffusion method; type: functional; settings: read-out: IZ; in short: as §1
[18] = system: Salmonella typhimurium; assay: Antimicrobial activity against Salmonella Typhimurium at 5 ug after 24 hrs by disk diffusion method; type: functional, Salmonella enterica subsp. enterica serovar Typhimurium; settings: Salmonella enterica, read-out: IZ; in short: as §1
[19] = system: Klebsiella pneumoniae; assay: Antimicrobial activity against Klebsiella pneumoniae at 25 ug after 24 hrs by disk diffusion method; type: functional; settings: read-out: IZ; in short: as §1
[20] = system: Pseudomonas aeruginosa; assay: Antimicrobial activity against Pseudomonas aeruginosa at 25 ug after 24 hrs by disk diffusion method; type: functional; settings: read-out: IZ; in short: as §1
[21] = system: Salmonella typhimurium; assay: Antimicrobial activity against Salmonella Typhimurium at 15 ug after 24 hrs by disk diffusion method; type: functional, Salmonella enterica subsp. enterica serovar Typhimurium; settings: Salmonella enterica, read-out: IZ; in short: as §1
[22] = system: Klebsiella pneumoniae; assay: Antimicrobial activity against Klebsiella pneumoniae at 20 ug after 24 hrs by disk diffusion method; type: functional; settings: read-out: IZ; in short: as §1
[23] = Inhibition of DNA gyrase assessed as conversion of relaxed pBR322 to supercoiled form
In short: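 Supercoiling in 15 µL reactions: gyrase assay buffer, 150 ng relaxed pBR322, 2–3 µL purified DNA gyrase, 3 h at 37 °C (E. coli); stopped with 50% glycerol/0.25% bromophenol blue; 1% agarose in 1× TBE pH 8.3, 90 V 3 h; ethidium bromide stain; supercoiled band brightness by densitometry. Ciprofloxacin comparator.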

[24] = system: Escherichia coli; assay: Antimicrobial activity against Escherichia coli at 10 ug after 24 hrs by disk diffusion method; type: functional; settings: read-out: IZ; in short: as §1
[25] = system: Salmonella typhi; assay: Antimicrobial activity against Salmonella typhi by broth microdilution assay; type: functional, Salmonella enterica subsp. enterica serovar Typhi; settings: Salmonella enterica
In short: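 Broth microdilution in 96-well plates following the NCCLS 1997 protocol. Final inoculum was 10^5 cfu/mL, with a control organism run alongside. Plates were incubated at 35.7 °C in air for 18–20 h. MIC is the lowest concentration with no visible growth.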

[26] = system: Salmonella typhimurium; assay: Antimicrobial activity against Salmonella Typhimurium at 25 ug after 24 hrs by disk diffusion method; type: functional, Salmonella enterica subsp. enterica serovar Typhimurium; settings: Salmonella enterica, read-out: IZ; in short: as §1
[27] = system: Pseudomonas aeruginosa; assay: Antimicrobial activity against Pseudomonas aeruginosa at 5 ug after 24 hrs by disk diffusion method; type: functional; settings: read-out: IZ; in short: as §1
[28] = Inhibition of DNA gyrase assessed as pBR322 DNA relaxation at 1 uM
In short: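 Relaxation without ATP: gyrase (60 nM) with supercoiled pBR322 DNA (6 nM) and drug at […] for 1 h at 37 °C; relaxation judged by gel. Ciprofloxacin, novobiocin and nalidixic acid comparators.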

[29] = system: Escherichia coli; assay: Antimicrobial activity against Escherichia coli at 5 ug after 24 hrs by disk diffusion method; type: functional; settings: read-out: IZ; in short: as §1
[30] = system: Klebsiella pneumoniae; assay: Antimicrobial activity against Klebsiella pneumoniae at 5 ug after 24 hrs by disk diffusion method; type: functional; settings: read-out: IZ; in short: as §1
[31] = system: Staphylococcus aureus; assay: Antimicrobial activity against Staphylococcus aureus by broth microdilution assay; type: functional; in short: as §2
[32] = system: Escherichia coli; assay: Antimicrobial activity against Escherichia coli at 20 ug after 24 hrs by disk diffusion method; type: functional; settings: read-out: IZ; in short: as §1
[33] = system: Bacillus subtilis; assay: Antimicrobial activity against Bacillus subtilis at 25 ug after 24 hrs by disk diffusion method; type: functional; settings: read-out: IZ; in short: as §1
[34] = system: Escherichia coli; assay: Inhibition of DNA gyrase gene expression in Escherichia coli assessed as decrease in band intensity by RT-PCR amplification
In short: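 E. coli treated with drug; total RNA from cells sampled up to 24 h; 2 µg RNA to cDNA with MMLV reverse transcriptase; gyrase gene PCR (94 °C 4 min initial denaturation, 72 °C 7 min final extension); products on agarose gel, band intensity normalized to GAPDH; untreated cells as negative control.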

[35] = system: Pseudomonas aeruginosa; assay: Antimicrobial activity against Pseudomonas aeruginosa at 20 ug after 24 hrs by disk diffusion method; type: functional; settings: read-out: IZ; in short: as §1
[36] = system: Staphylococcus aureus; assay: Antimicrobial activity against Staphylococcus aureus at 5 ug after 24 hrs by disk diffusion method; type: functional; settings: read-out: IZ; in short: as §1
[37] = system: Bacillus subtilis; assay: Antimicrobial activity against Bacillus subtilis at 15 ug after 24 hrs by disk diffusion method; type: functional; settings: read-out: IZ; in short: as §1
[38] = Inhibition of DNA gyrase assessed as pBR322 DNA relaxation at 2.5 uM
In short: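 Gyrase (60 nM) was incubated with supercoiled pBR322 DNA (6 nM) and increasing compound concentrations (0, 0.1, 0.25, 0.5, 2.5) without ATP for 1 h at 37 °C. Relaxation of the supercoiled DNA was evaluated.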

## Cn1c(=O)c2cc3n(c2n(C)c1=O)CC1C3Nc2ccc(Cl)cc2C1(C)C (centres undefined)
[1]
  zone of inhibition at 15 µg/disc: 16 mm
[2]
  MIC50: 0.125 µg/mL (≈ 0.325 µM)
  MIC90: 2 µg/mL (≈ 5.2 µM)
[3]
  zone of inhibition at 10 µg/disc: 24 mm
[4]
  zone of inhibition at 25 µg/disc: 23 mm
[5]
  MIC50: 0.06 µg/mL (≈ 0.156 µM)
  MIC90: 0.25 µg/mL (≈ 0.65 µM)
[6]
  zone of inhibition at 25 µg/disc: 36 mm
[7]
  zone of inhibition at 15 µg/disc: 30 mm
[8]
  MIC50: 0.125 µg/mL (≈ 0.325 µM)
  MIC90: 1 µg/mL (≈ 2.6 µM)
[9]
  zone of inhibition at 15 µg/disc: 18 mm
[10]
  zone of inhibition at 20 µg/disc: 7 mm
[11]
  zone of inhibition at 10 µg/disc: 26 mm
[12]
  zone of inhibition at 10 µg/disc: 14 mm
[13]
  zone of inhibition at 20 µg/disc: 22 mm
[14]
  MIC50: 0.25 µg/mL (≈ 0.65 µM)
  MIC90: 1.2 µg/mL (≈ 3.12 µM)
[15]
  zone of inhibition at 10 µg/disc: 16 mm
[16]
  zone of inhibition at 15 µg/disc: 26 mm
[17]
  zone of inhibition at 20 µg/disc: 30 mm
[18]
  zone of inhibition at 5 µg/disc: 10 mm
[19]
  zone of inhibition at 25 µg/disc: 36 mm
[20]
  zone of inhibition at 25 µg/disc: 23 mm
[21]
  zone of inhibition at 15 µg/disc: 18 mm
[22]
  zone of inhibition at 20 µg/disc: 34 mm
[23]
  Activity: Active
[24]
  zone of inhibition at 10 µg/disc: 16 mm
[25]
  MIC50: 0.09 µg/mL (≈ 0.234 µM)
  MIC90: 0.15 µg/mL (≈ 0.39 µM)
[26]
  zone of inhibition at 25 µg/disc: 24 mm
[27]
  zone of inhibition at 5 µg/disc: 10 mm
[28]
  Activity: Active
[29]
  zone of inhibition at 5 µg/disc: 10 mm
[30]
  zone of inhibition at 5 µg/disc: 20 mm
[31]
  MIC50: 0.25 µg/mL (≈ 0.65 µM)
[32]
  zone of inhibition at 20 µg/disc: 20 mm
[33]
  zone of inhibition at 25 µg/disc: 9 mm
[34]
  Activity: Active
[35]
  zone of inhibition at 20 µg/disc: 20 mm
[36]
  zone of inhibition at 5 µg/disc: 20 mm
[37]
  zone of inhibition at 15 µg/disc: 6 mm

## CCn1cc(C(=O)O)c(=O)c2ccc(C)nc21
[23]
  Activity: Active
[38]
  Activity: Active
